Assay results reported in ChEMBL document CHEMBL1124192, “Cyclopentenylcytosine. A carbocyclic nucleoside with antitumor and antiviral properties” (J Med Chem, 1988).
Converted amounts (≈) assume the structure as drawn. “And” between values parts separate entries of the source, which are not always exact repeats. Equal values may be shown once.

Key:
[1] = tested on: P388; assay: Compound was tested for antitumor activity against P388/ara-C leukemia in mouse at dose 1.5 mg/kg administered intraperitoneally in experiment 2; type: functional; conditions: P388, ip, route intraperitoneal
How it was run: (§1)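 Mice bearing L1210, L1210/ara-C, P388 or P388/ara-C leukaemia. Tumour implanted at the site each line names: ip, sc or ic. Drug given ip in physiologic saline on a QD1-9 schedule, at several dose levels per experiment. Life-span runs ended on day 30. Read-out is median % increase in life span versus tumoured untreated controls, with long-term survivors included.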

[2] = tested on: Vero; assay: Cytotoxicity of compound was determined by reduction in number of viable vero monolayer cells after treatment with 0.01 ug/mL for 4 days; type: functional, Chlorocebus sabaeus
How it was run: (§2)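 Vero monolayers in duplicate cultures, exposed to each drug concentration in medium at 37 °C in a CO2 incubator for 4 days. Viable cells counted by trypan blue exclusion, and % reduction calculated against untreated control cultures.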

[3] = tested on: L1210; assay: Compound was tested for antitumor activity against L1210 leukemia in mouse at dose 1 mg/kg administered intraperitoneally in experiment 1; type: functional; conditions: L1210, ip, route intraperitoneal; how it was run: as §1
[4] = tested on: Human alphaherpesvirus 3; assay: Compound was tested for antiviral activity against Varicella-Zoster from human diploid foreskin cells in mono layer culture at 320 ug/ml; type: functional
How it was run: (§3)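 VZV isolate DM625 on Huf cells (human diploid foreskin monolayers). Inoculum was left on after 1 h adsorption at 37 °C. Drug overlay in MEM + 2% FBS without agarose, refed with fresh drug at 72 h, in 2% CO2. Cells fixed in 10% formalin and stained with methylene blue; plaques counted day 6. % plaque reduction versus untreated virus controls, triplicates.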

[5] = tested on: Vero; assay: Cytotoxicity of compound was determined by reduction in number of viable vero monolayer cells after treatment with 320 ug/mL for 4 days; type: functional, Chlorocebus sabaeus; how it was run: as §2
[6] = tested on: M5076; assay: Log cell kill at the end of treatment at dose 0.5 mg/kg administered intraperitoneally; type: functional, Mus musculus; conditions: route intraperitoneal
[7] = tested on: L1210; assay: Compound was tested for antitumor activity against L1210 leukemia in mouse at dose 2.25 mg/kg administered intraperitoneally in experiment 2; type: functional; conditions: L1210, ip, route intraperitoneal; how it was run: as §1
[8] = tested on: P388; assay: (§4) Log cell kill at the end of treatment at dose 1 mg/kg administered intraperitoneally; type: functional, Mus musculus; conditions: route intraperitoneal
[9] = tested on: L1210; assay: as §4; type: functional, Mus musculus; conditions: route intraperitoneal
[10] = tested on: Punta Toro virus; assay: Inhibitory dose of compound required to inhibit cytopathogenic effects of Punta toro virus with adames strain in vero cells; type: functional; conditions: read-out: ID50 (the source's name)
[11] = tested on: Mus musculus; assay: Compound was tested for antitumor activity against human LOX melanoma tumor xenografts in athymic mice at dose 1.5 mg/kg administered intraperitoneally in experiment 2; type: functional; conditions: ip, route intraperitoneal
How it was run: (§5)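 Athymic mice carrying human LOX melanoma. Drug given ip in saline on a QD1-9 schedule, at several dose levels. Life-span experiment ended on day 30. Read-out is % increase in life span versus untreated tumoured controls, with long-term survivors included.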

[12] = tested on: Vesicular stomatitis virus; assay: Tested for inhibition of virus-induced cytopathogenic effect and cytotoxicity of compound against vesicular stomatitis RNA virus with indiana strain in L929 cell; type: functional
[13] = tested on: Human alphaherpesvirus 3; assay: Compound was tested for antiviral activity against Varicella-Zoster from human diploid foreskin cells in mono layer culture at 0.32 ug/ml; type: functional; how it was run: as §3
[14] = tested on: P388; assay: Compound was tested for antitumor activity against P388 leukemia in mouse at dose 1 mg/kg administered intraperitoneally in experiment 1; type: functional; conditions: P388, ip, route intraperitoneal; how it was run: as §1
[15] = Ratio of minimum drug concentration to ID50 of the compound (Indiana strain); type: ADME
[16] = tested on: L1210; assay: Compound was tested for antitumor activity against L1210 leukemia in mouse at dose 1 mg/kg administered subcutaneously in experiment 2; type: functional; conditions: L1210, sc, route subcutaneous; how it was run: as §1
[17] = tested on: Vesicular stomatitis virus; assay: Inhibitory dose of compound required to inhibit cytopathogenic effects of vesicular stomatitis RNA virus with indiana strain in L929 cells; type: functional
[18] = tested on: Human alphaherpesvirus 3; assay: Compound was tested for antiviral activity against Varicella-Zoster from human diploid foreskin cells in mono layer culture at 0.032 ug/ml; type: functional; how it was run: as §3
[19] = tested on: P388; assay: Compound was tested for antitumor activity against P388 leukemia in mouse at dose 1.5 mg/kg administered intraperitoneally in experiment 2; type: functional; conditions: P388, ip, route intraperitoneal; how it was run: as §1
[20] = tested on: Mus musculus; assay: Compound was tested for antitumor activity against human MX-1 mammary tumor xenografts in athymic mice at dose 1.5 mg/kg administered subrenal capsule in experiment 1; type: functional
[21] = tested on: Punta Toro virus; assay: Tested for inhibition of virus-induced cytopathogenic effect and cytotoxicity of compound against Punta toro virus with adames strain in vero cell; type: functional
[22] = tested on: Yellow fever virus; assay: Tested for inhibition of virus-induced cytopathogenic effect and cytotoxicity of compound against yellow fever virus with asibi strain vero cell; type: functional
[23] = tested on: P388; assay: Compound was tested for antitumor activity against P388/ara-C leukemia in mouse at dose 1.5 mg/kg administered intraperitoneally in experiment 1; type: functional; conditions: P388, ip, route intraperitoneal; how it was run: as §1
[24] = Ratio of minimum drug concentration to ID50 of the compound ([…] strain); type: ADME; conditions: read-out: Therapeutic index
[25] = tested on: Human alphaherpesvirus 3; assay: Compound was tested for antiviral activity against Varicella-Zoster from human diploid foreskin cells in mono layer culture at 0.1 ug/ml; type: functional; how it was run: as §3
[26] = tested on: L1210; assay: Median percent increase in life span of tumored, treated mice relative to tumored, untreated controls after intraperitoneal dose 0.5 mg/kg daily(for every 3 hr); type: functional; conditions: Mus musculus, L1210, ip
[27] = Ratio of minimum drug concentration to ID50 of the compound(Asibi strain); type: ADME; conditions: read-out: Therapeutic index
[28] = tested on: Japanese encephalitis virus; assay: Tested for inhibition of virus-induced cytopathogenic effect and cytotoxicity of compound against Japanese encephalitis virus with […] strain in vero cell; type: functional
[29] = tested on: Mus musculus; assay: Compound was tested for antitumor activity against human LOX melanoma tumor xenografts in athymic mice at dose 2.25 mg/kg administered intraperitoneally; type: functional; conditions: ip, route intraperitoneal; how it was run: as §5
[30] = tested on: unidentified influenza virus; assay: Tested for inhibition of virus-induced cytopathogenic effect and cytotoxicity of compound against influenza virus with A2/Aichi/2/68 strain in MDCK cell; type: functional
[31] = tested on: Vero; assay: Cytotoxicity of compound was determined by reduction in number of viable vero monolayer cells after treatment with 1 ug/mL for 4 days; type: functional, Chlorocebus sabaeus; how it was run: as §2
[32] = tested on: L1210; assay: Median percent increase in life span of tumored, treated mice relative to tumored, untreated controls after intraperitoneal dose 1 mg/kg daily (1-9 days); type: functional; conditions: Mus musculus, L1210, ip
[33] = tested on: L1210; assay: Compound was tested for antitumor activity against L1210/ara-C leukemia in mouse at dose 1 mg/kg administered intraperitoneally; type: functional; conditions: L1210, ip, route intraperitoneal; how it was run: as §1
[34] = tested on: Human alphaherpesvirus 3; assay: Compound was tested for antiviral activity against Varicella-Zoster from human diploid foreskin cells in mono layer culture at 32 ug/ml; type: functional; how it was run: as §3
[35] = tested on: Human alphaherpesvirus 3; assay: Compound was tested for antiviral activity against Varicella-Zoster from human diploid foreskin cells in mono layer culture at 0.01 ug/ml; type: functional; how it was run: as §3
[36] = tested on: L1210; assay: Compound was tested for antitumor activity against L1210/ara-C leukemia in mouse at dose 1.5 mg/kg administered intraperitoneally; type: functional; conditions: L1210, ip, route intraperitoneal; how it was run: as §1
[37] = tested on: Cytomegalovirus; assay: Log value for antiviral activity against Cytomegalovirus (AD169) from MRC5 diploid human embryonic lung cells at 320 ug/mL; type: functional
How it was run: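 CMV AD169 yield reduction in MRC5 cells. Subconfluent monolayers infected at MOI 0.2 PFU/cell for 1.5 h at 37 °C, rinsed, then fed drug in MEM + 2% FBS, in duplicate. Drug refed on day 3, cultures harvested on day 6 by freeze-thaw and pooled. Yield titrated by plaque assay under 0.25% agarose overlay for 5–6 days, then formalin-fixed and methylene blue-stained for plaque counts.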

[38] = tested on: L1210; assay: Compound was tested for antitumor activity against L1210 leukemia in mouse at dose 1 mg/kg administered intraperitoneally in experiment 2; type: functional; conditions: L1210, ip, route intraperitoneal; how it was run: as §1

**Q.** For `Nc1ccn([C@@H]2C=C(CO)[C@@H](O)[C@H]2O)c(=O)n1`, which ILS at 1.5 mg/kg [1] is on record?
**A.** 133%

**Q.** And the Reduction [2]?
**A.** 0%

**Q.** What about the ILS at 1 mg/kg [3] of the same compound?
**A.** 212%

**Q.** What about the Plaque reduction [4] of the same compound?
**A.** 36%

**Q.** What about the Reduction [5] of the same compound?
**A.** 67%

**Q.** And the LCK [6]?
**A.** -2

**Q.** What about the ILS at 2.25 mg/kg [7] of the same compound?
**A.** 57%

**Q.** And the LCK [8]?
**A.** 0.9

**Q.** What about the LCK [9] of the same compound?
**A.** >6 and >5.8

**Q.** And the IC50 [10]?
**A.** 1.01 µg/mL (≈ 4.22 µM)

**Q.** What about the ILS at 1.5 mg/kg [11] of the same compound?
**A.** 80%

**Q.** What about the Virus rating [12] of the same compound?
**A.** 2.4 and 3

**Q.** What about the Plaque reduction [13] of the same compound?
**A.** 33%

**Q.** And the ILS at 1 mg/kg [14]?
**A.** 88%

**Q.** What about the Therapeutic index [15] of the same compound?
**A.** 0.4

**Q.** What about the selectivity ratio ([15]; read-out: Therapeutic index) of the same compound?
**A.** 0.6

**Q.** What about the ILS at 1 mg/kg [16] of the same compound?
**A.** 83%

**Q.** And the ID50 [17]?
**A.** 0.57 µg/mL and 0.25 µg/mL

**Q.** What about the Plaque reduction [18] of the same compound?
**A.** 3%

**Q.** And the ILS at 1.5 mg/kg [19]?
**A.** 69%

**Q.** And the ILS at 1.5 mg/kg [20]?
**A.** 100%

**Q.** What about the Virus rating [21] of the same compound?
**A.** 1.5

**Q.** And the Virus rating [22]?
**A.** 0.9

**Q.** What about the ILS at 1.5 mg/kg [23] of the same compound?
**A.** 165%

**Q.** What about the selectivity ratio [24] of the same compound?
**A.** 3.1

**Q.** What about the Plaque reduction [25] of the same compound?
**A.** 21%

**Q.** And the ILS at 0.5 mg/kg [26]?
**A.** 116%

**Q.** What about the selectivity ratio [27] of the same compound?
**A.** 0.1

**Q.** And the Virus rating [28]?
**A.** 2.4

**Q.** What about the ILS at 2.25 mg/kg [29] of the same compound?
**A.** 58%

**Q.** And the Virus rating [30]?
**A.** 2.4

**Q.** And the Reduction [31]?
**A.** 61%

**Q.** What about the ILS at 1 mg/kg [32] of the same compound?
**A.** 124%

**Q.** And the ILS at 1 mg/kg [33]?
**A.** > 650%

**Q.** And the Plaque reduction [34]?
**A.** 36%

**Q.** What about the Plaque reduction [35] of the same compound?
**A.** 0%

**Q.** What about the ILS at 1.5 mg/kg [36] of the same compound?
**A.** > 650%

**Q.** And the “Reduction in virus yield” value [37]?
**A.** 5.3 pfu/ml

**Q.** What about the ILS at 1 mg/kg [38] of the same compound?
**A.** 201%
